Source: ChEMBL document CHEMBL1134606, “Synthesis and structure-activity relationships of a new model of arylpiperazines. 5. Study of the physicochemical influence of the pharmacophore on 5-HT(1a)/alpha(1)-adrenergic receptor affinity: synthesis of a new derivative with mixed 5-HT(1a)/d(2) antagonist properties” (J Med Chem, 2001)

Columns and labels:
[1] = biological target: T1, Adrenergic receptor alpha-1 (Rattus norvegicus, UniProt P15823+P23944+P43140); experiment: In vitro binding affinity towards alpha-1 adrenergic receptor using radioligand [3H]prazosin; type: protein assay
T1 sequence (P15823 whole entry): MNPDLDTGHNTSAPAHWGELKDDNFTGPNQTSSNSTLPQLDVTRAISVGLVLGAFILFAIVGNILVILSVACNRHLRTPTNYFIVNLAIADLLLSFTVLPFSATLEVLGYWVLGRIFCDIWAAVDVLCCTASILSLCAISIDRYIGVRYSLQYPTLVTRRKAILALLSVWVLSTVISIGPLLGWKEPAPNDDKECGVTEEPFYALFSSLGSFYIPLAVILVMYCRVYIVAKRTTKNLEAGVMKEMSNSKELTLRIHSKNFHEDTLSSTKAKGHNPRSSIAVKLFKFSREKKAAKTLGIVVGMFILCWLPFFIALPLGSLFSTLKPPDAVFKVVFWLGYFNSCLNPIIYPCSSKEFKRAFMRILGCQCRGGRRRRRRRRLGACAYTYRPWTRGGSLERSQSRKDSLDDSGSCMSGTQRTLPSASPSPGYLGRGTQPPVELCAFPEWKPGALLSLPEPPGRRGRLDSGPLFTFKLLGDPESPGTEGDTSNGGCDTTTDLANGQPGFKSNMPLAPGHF
T1 sequence (P23944 whole entry): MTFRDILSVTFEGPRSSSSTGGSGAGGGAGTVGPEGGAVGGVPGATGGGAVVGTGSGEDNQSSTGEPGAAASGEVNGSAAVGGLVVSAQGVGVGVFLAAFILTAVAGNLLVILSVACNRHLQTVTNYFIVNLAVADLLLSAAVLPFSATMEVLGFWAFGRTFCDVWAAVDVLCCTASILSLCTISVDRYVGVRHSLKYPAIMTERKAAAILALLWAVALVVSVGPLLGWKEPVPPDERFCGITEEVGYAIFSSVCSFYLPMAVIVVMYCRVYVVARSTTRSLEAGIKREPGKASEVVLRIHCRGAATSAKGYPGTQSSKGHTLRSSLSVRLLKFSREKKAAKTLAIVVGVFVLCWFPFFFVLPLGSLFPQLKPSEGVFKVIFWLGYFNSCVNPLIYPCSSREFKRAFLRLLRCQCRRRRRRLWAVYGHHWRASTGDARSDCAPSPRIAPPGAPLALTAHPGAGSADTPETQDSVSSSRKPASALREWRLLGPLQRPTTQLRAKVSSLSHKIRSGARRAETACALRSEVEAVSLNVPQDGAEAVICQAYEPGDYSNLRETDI
T1 sequence (P43140 whole entry): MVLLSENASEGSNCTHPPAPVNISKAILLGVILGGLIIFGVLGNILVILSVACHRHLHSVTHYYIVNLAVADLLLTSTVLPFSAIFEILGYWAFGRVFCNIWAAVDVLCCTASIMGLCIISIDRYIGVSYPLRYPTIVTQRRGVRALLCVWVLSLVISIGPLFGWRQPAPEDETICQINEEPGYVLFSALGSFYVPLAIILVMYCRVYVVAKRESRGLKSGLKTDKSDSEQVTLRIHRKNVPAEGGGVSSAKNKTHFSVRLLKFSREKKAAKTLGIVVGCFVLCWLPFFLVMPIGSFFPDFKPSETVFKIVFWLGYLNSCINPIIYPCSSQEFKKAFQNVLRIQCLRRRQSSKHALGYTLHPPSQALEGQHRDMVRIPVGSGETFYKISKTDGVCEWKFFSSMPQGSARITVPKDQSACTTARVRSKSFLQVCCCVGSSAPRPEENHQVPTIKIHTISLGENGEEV
Outline: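 Cerebral cortex from male Sprague-Dawley rats, membranes (about 250 µg protein) in 50 mM Tris-HCl/10 mM MgCl2 pH 7.4, incubated 30 min at 25 °C with 0.2 nM [3H]prazosin and varied competitor concentrations; 10 µM phentolamine for nonspecific. Triplicates, filtration and scintillation counting; Ki from fitted IC50 by Cheng-Prusoff.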

[2] = biological target: T2, 5-hydroxytryptamine receptor 1A (Rattus norvegicus, UniProt P19327); experiment: In vitro binding affinity towards 5-hydroxytryptamine 1A receptor was determined using radioligand [3H]-8-OH-DPAT
T2 sequence (P19327 whole entry): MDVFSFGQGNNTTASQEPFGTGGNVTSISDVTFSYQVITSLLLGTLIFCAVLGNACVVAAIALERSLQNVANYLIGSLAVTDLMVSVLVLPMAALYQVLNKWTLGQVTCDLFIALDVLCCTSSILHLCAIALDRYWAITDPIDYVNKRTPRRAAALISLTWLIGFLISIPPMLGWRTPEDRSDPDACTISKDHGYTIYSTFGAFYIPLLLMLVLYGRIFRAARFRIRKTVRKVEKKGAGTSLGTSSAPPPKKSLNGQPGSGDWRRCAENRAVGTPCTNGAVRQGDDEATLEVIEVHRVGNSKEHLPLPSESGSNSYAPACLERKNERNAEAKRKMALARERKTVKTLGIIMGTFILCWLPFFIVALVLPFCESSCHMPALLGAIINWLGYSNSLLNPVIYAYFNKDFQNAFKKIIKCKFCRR
Outline: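 Rat (male Sprague-Dawley) cerebral cortex membranes, about 1 mg protein, incubated 15 min at 37 °C with 0.6 nM [3H]8-OH-DPAT plus competitor in 50 mM Tris-HCl with 10 nM clonidine and 30 nM prazosin, pH 7.4. Nonspecific binding with 10 µM 5-HT. Triplicates; GF/B filtration, scintillation counting; IC50 curve fit, Ki by Cheng-Prusoff; 2-4 experiments.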

[3] = biological target: 5-hydroxytryptamine receptor 3A (Rattus norvegicus) (UniProt P35563); experiment: In vitro binding affinity towards 5-hydroxytryptamine 3 receptor was determined
[4] = biological target: D(2) dopamine receptor (Rattus norvegicus) (UniProt P61169); experiment: In vitro binding affinity towards D2 receptor was determined
[5] = biological target: 5-hydroxytryptamine receptor 4 (Rattus norvegicus); experiment: In vitro binding affinity towards 5-HT4 receptor was determined
[6] = biological target: 5-hydroxytryptamine receptor 2A (Rattus norvegicus) (UniProt P14842); experiment: In vitro binding affinity towards 5-hydroxytryptamine 2A receptor was determined
5-hydroxytryptamine receptor 2A (Rattus norvegicus), sequence (P14842 whole entry, looked up): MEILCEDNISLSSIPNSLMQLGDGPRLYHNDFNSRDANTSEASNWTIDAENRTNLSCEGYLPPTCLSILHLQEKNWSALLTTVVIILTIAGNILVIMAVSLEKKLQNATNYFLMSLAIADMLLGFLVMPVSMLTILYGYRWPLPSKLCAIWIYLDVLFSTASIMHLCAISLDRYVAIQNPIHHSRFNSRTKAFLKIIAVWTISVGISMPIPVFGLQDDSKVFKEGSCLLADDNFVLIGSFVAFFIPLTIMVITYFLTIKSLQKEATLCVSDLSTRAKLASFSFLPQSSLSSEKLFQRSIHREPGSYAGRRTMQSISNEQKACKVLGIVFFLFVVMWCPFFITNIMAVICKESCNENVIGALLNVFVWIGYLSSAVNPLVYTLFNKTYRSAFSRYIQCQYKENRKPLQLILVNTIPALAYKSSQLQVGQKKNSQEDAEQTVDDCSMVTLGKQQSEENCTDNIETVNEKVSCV

5-hydroxytryptamine receptor 3A (Rattus norvegicus), sequence (P35563 whole entry, looked up): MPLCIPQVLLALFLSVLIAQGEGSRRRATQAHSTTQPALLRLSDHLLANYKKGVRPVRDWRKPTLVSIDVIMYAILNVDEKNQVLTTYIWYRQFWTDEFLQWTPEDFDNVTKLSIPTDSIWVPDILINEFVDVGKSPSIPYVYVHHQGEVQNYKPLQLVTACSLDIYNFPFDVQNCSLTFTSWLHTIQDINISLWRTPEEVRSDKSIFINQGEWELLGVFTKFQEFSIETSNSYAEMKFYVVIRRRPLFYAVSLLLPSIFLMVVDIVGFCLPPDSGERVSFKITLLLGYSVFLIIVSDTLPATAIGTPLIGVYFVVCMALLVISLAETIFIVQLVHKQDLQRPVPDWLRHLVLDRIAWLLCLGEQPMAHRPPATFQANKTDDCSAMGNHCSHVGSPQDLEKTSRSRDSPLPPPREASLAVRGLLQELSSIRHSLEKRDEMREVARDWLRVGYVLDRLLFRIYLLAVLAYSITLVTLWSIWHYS
D(2) dopamine receptor (Rattus norvegicus), sequence (P61169 whole entry, looked up): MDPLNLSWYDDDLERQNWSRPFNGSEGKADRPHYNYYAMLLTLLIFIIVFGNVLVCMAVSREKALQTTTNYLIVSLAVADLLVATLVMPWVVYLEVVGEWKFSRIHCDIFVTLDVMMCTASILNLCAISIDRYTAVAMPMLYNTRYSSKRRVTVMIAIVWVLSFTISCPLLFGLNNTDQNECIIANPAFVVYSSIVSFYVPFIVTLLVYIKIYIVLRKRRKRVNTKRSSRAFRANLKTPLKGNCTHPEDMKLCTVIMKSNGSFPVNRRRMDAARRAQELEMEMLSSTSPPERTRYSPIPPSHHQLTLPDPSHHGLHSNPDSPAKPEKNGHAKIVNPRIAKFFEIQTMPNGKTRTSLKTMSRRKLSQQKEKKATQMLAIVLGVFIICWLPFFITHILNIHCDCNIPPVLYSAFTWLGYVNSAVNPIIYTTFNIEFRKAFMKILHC

Ki [1] [nM] | Ki [2] [nM] | SMILES | other results
29 | 27 | Cc1ccccc1N1CCN(CCCCN2CC(=O)N3CCCCC3C2=O)CC1.Cl (stereo not drawn) | –
13 | 33 | Cl.N#Cc1ccccc1N1CCN(CCCN2C(=O)C3CCCCN3C2=O)CC1 (stereo not drawn) | –
28 | 8.6 | COc1ccccc1N1CCN(CCCCN2CC(=O)N3CCCC3C2=O)CC1.Cl (stereo not drawn) | –
23 | 27 | Cc1ccccc1N1CCN(CCCN2CC(=O)N3CCCC3C2=O)CC1.Cl (stereo not drawn) | –
18 | 6.5 | CCCCOc1ccccc1N1CCN(CCCCN2CC(=O)N3CCCC3C2=O)CC1.Cl (stereo not drawn) | –
0.4 | 1.2 | CCCCOc1ccccc1N1CCN(CCCCN2C(=O)C3CCCCN3C2=O)CC1.Cl (stereo not drawn) | –
8 | 3.7 | Cl.N#Cc1ccccc1N1CCN(CCCCN2C(=O)C3CCCN3C2=O)CC1 (stereo not drawn) | –
> 10000 | 169 | CC(C)C(=O)Nc1cccc(N2CCN(CCCCN3CC(=O)N4CCCCC4C3=O)CC2)c1.Cl (stereo not drawn) | –
> 1000 | > 10000 | CCCNC(=O)c1ccccc1N1CCN(CCCN2CC(=O)N3CCCCC3C2=O)CC1.Cl (stereo not drawn) | –
28 | 31 | Cl.N#Cc1ccccc1N1CCN(CCCN2CC(=O)N3CCCC3C2=O)CC1 (stereo not drawn) | –
16 | 126 | COc1ccccc1N1CCN(CCCN2CC(=O)N3CCCCC3C2=O)CC1.Cl (stereo not drawn) | –
79 | 110 | CCCCOc1ccccc1N1CCN(CCCN2CC(=O)N3CCCCC3C2=O)CC1.Cl (stereo not drawn) | –
252 | 214 | Cl.O=C1C2CCCCN2C(=O)CN1CCCN1CCN(c2cccc(C(F)(F)F)c2)CC1 (stereo not drawn) | –
> 1000 | > 1000 | CCCNC(=O)c1ccccc1N1CCN(CCCCN2CC(=O)N3CCCC3C2=O)CC1.Cl (stereo not drawn) | –
561 | 24 | CCCOC(=O)c1ccccc1N1CCN(CCCCN2CC(=O)N3CCCCC3C2=O)CC1.Cl (stereo not drawn) | –
26 | – | CCCOC(=O)c1ccccc1N1CCN(CCCN2CC(=O)N3CCCC3C2=O)CC1.Cl (stereo not drawn) | –
27 | 14 | Cl.N#Cc1ccccc1N1CCN(CCCCN2CC(=O)N3CCCCC3C2=O)CC1 (stereo not drawn) | –

Second part, the compound before the results:

SMILES | Ki [1] [nM] | Ki [2] [nM] | other results
Cl.Nc1cccc(N2CCN(CCCN3C(=O)C4CCCN4C3=O)CC2)c1 (stereo not drawn) | > 1000 | > 1000 | –
Cl.O=C1C2CCCCN2C(=O)N1CCCCN1CCN(c2cccc(Br)c2)CC1 (stereo not drawn) | 5.3 | 4 | –
CCCOC(=O)c1ccccc1N1CCN(CCCN2C(=O)C3CCCCN3C2=O)CC1.Cl (stereo not drawn) | 41 | 60 | –
CCCCOc1ccccc1N1CCN(CCCN2C(=O)C3CCCN3C2=O)CC1.Cl (stereo not drawn) | 30 | 11 | –
CCCOC(=O)c1ccccc1N1CCN(CCCCN2C(=O)C3CCCN3C2=O)CC1.Cl (stereo not drawn) | 51 | 3.9 | –
Cl.O=C1C2CCCN2C(=O)N1CCCN1CCN(c2cccc(Br)c2)CC1 (stereo not drawn) | 29 | 33 | –
CCCNC(=O)c1ccccc1N1CCN(CCCN2C(=O)C3CCCN3C2=O)CC1.Cl (stereo not drawn) | > 1000 | > 1000 | –
CC(C)C(=O)Nc1cccc(N2CCN(CCCN3C(=O)C4CCCCN4C3=O)CC2)c1.Cl (stereo not drawn) | > 10000 | > 1000 | –
CCCNC(=O)c1ccccc1N1CCN(CCCCN2C(=O)C3CCCCN3C2=O)CC1.Cl (stereo not drawn) | > 1000 | 341 | –
CCS(=O)(=O)Nc1cccc(N2CCN(CCCCN3C(=O)C4CCCN4C3=O)CC2)c1.Cl (stereo not drawn) | > 10000 | 27 | Ki [3]: > 1000 nM; Ki [4]: 22 nM; Ki [5]: > 1000 nM; Ki [6]: > 1000 nM
Cl.Nc1cccc(N2CCN(CCCCN3C(=O)C4CCCCN4C3=O)CC2)c1 (stereo not drawn) | 215 | 80 | –
Cl.O=C1C2CCCN2C(=O)CN1CCCCN1CCN(c2cccc(C(F)(F)F)c2)CC1 (stereo not drawn) | 95 | 3.6 | –
CC(C)C(=O)Nc1cccc(N2CCN(CCCN3CC(=O)N4CCCC4C3=O)CC2)c1.Cl (stereo not drawn) | > 1000 | 326 | –
CC(C)C(=O)Nc1cccc(N2CCN(CCCCN3C(=O)C4CCCN4C3=O)CC2)c1.Cl (stereo not drawn) | > 10000 | – | –
Cc1ccccc1N1CCN(CCCCN2C(=O)C3CCCN3C2=O)CC1.Cl (stereo not drawn) | 10 | 16 | –
Cc1ccccc1N1CCN(CCCN2C(=O)C3CCCCN3C2=O)CC1.Cl (stereo not drawn) | 5.3 | 134 | –
